Measured values as given in ChEMBL document CHEMBL1932920.
Active and inactive are the calls of the source.

How the values were obtained:
[1] = target: T1, Serine carboxypeptidase-like 48 (Arabidopsis thaliana) (UniProt Q56WF8); assay: Binding affinity to SCPL48 in Arabidopsis thaliana leaf extracts at 4 to 20 uM after 1 hr using SDS-PAGE followed by nanoLC-ESI-MS/MS analysis
T1 sequence (whole entry): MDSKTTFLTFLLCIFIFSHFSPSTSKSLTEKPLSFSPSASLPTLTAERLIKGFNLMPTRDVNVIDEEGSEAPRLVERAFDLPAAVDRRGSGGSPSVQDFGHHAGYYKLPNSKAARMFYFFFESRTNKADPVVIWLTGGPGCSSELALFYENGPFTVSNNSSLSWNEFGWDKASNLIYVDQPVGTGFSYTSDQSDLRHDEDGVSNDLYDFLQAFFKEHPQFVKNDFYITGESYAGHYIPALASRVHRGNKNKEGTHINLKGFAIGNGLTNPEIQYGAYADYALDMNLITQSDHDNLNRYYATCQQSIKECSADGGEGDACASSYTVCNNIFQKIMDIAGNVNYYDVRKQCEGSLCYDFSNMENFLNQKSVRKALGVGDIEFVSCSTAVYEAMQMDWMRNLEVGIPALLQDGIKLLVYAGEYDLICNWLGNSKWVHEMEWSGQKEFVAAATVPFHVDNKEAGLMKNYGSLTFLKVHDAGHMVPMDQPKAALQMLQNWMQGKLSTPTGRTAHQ

[2] = target: T2, Probable carboxylesterase 7 (Arabidopsis thaliana) (UniProt Q9ZQ91); assay: Binding affinity to CXE7 in Arabidopsis thaliana leaf extracts at 4 to 20 uM after 1 hr using SDS-PAGE followed by nanoLC-ESI-MS/MS analysis
T2 sequence (whole entry): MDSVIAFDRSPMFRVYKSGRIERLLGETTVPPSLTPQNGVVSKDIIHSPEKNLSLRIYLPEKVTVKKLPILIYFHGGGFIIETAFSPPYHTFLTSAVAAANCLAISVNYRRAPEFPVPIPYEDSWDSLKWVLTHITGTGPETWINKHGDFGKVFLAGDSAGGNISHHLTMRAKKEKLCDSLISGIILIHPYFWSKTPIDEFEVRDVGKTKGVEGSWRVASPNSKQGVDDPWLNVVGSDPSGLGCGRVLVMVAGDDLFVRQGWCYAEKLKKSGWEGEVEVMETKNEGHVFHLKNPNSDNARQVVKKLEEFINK

[3] = target: T3, Probable carboxylesterase 12 (Arabidopsis thaliana) (UniProt Q9SMN0); assay: Binding affinity to CXE12 in Arabidopsis thaliana leaf extracts at 4 to 20 uM after 1 hr using SDS-PAGE followed by nanoLC-ESI-MS/MS analysis
T3 sequence (whole entry): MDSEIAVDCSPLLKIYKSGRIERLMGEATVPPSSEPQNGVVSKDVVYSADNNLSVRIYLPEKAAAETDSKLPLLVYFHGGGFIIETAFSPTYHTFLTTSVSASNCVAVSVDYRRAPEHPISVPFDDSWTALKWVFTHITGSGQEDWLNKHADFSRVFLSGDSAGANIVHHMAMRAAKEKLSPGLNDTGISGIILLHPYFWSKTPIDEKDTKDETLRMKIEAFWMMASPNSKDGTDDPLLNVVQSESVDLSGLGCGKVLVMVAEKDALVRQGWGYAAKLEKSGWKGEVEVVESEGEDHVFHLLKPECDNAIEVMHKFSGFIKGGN

Arabidopsis thaliana [4] = assay: Binding affinity to POPL in Arabidopsis thaliana leaf extracts at 4 to 20 uM after 1 hr using SDS-PAGE followed by nanoLC-ESI-MS/MS analysis
Arabidopsis thaliana [5] = assay: Binding affinity to POPL in Arabidopsis thaliana leaf extracts pre-incubated with 100 uM paraoxon for 30 mins at 5 uM after 1 hr using SDS-PAGE followed by nanoLC-ESI-MS/MS analysis
Outline: (§1)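 Extract from 2 g frozen leaves of 4-week-old A. thaliana Col-0, ground, taken up in water, cleared 5 min at 16,000×g. Labeled with 5 µM probe, biotinylated targets pulled down on avidin beads, run on 1D SDS–PAGE and fluorescence-scanned. Bands excised, digested in-gel, and analysed by nanoLC-ESI-MS/MS on LTQ Velos (C18, 5–40% acetonitrile over 90 min, 300 nL/min, positive mode, m/z 400–1600).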

[6] = target: T1, Serine carboxypeptidase-like 48 (Arabidopsis thaliana); assay: Binding affinity to SCPL48 in Arabidopsis thaliana leaf extracts pre-incubated with 100 uM paraoxon for 30 mins at 5 uM after 1 hr using SDS-PAGE followed by nanoLC-ESI-MS/MS analysis; outline: as §1
[7] = target: T3, Probable carboxylesterase 12 (Arabidopsis thaliana); assay: Binding affinity to CXE12 in Arabidopsis thaliana leaf extracts pre-incubated with 100 uM paraoxon for 30 mins at 5 uM after 1 hr using SDS-PAGE followed by nanoLC-ESI-MS/MS analysis; outline: as §1
[8] = target: T2, Probable carboxylesterase 7 (Arabidopsis thaliana); assay: Binding affinity to CXE7 in Arabidopsis thaliana leaf extracts pre-incubated with 100 uM paraoxon for 30 mins at 5 uM after 1 hr using SDS-PAGE followed by nanoLC-ESI-MS/MS analysis; outline: as §1
[9] = target: T3, Probable carboxylesterase 12 (Arabidopsis thaliana); assay: Binding affinity to Arabidopsis thaliana CXE12 overexpressed in agroin filtreated Nicotiana benthamiana leaf extracts pre-incubated with 100 uM paraoxon for 30 mins at 2 uM after 1 hr using SDS-PAGE followed by nanoLC-ESI-MS/MS analysis
Outline: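 CXE12 cDNA in binary vector, Agrobacterium GV3101 pMP90, co-infiltrated with p19 silencing-suppressor strain into 4-week-old N. benthamiana leaves (p19 alone as control). Leaf extracts preincubated 30 min with 100 µM paraoxon or DMSO, then labeled 1 h with 2 µM probe. Reactions stopped in gel loading buffer, proteins resolved on gels, fluorescence scanning.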

Measured: Activity

C#CCNC(=O)OCCOCCOCCOCCP(=O)(OCC)Oc1ccc([N+](=O)[O-])cc1 (centres undefined)
active: [1] | [2] | [3] | Arabidopsis thaliana [4]

CCOP(=O)(CCOCCOCCOCCOC(=O)NCc1cn(CCCCCNC(=O)CCC(=O)N[C@@H](CCCCNC(=O)CCCCC[C@@H]2SC[C@@H]3NC(=O)N[C@@H]32)C(=O)NCCCCCNC(=O)c2ccc(-c3c4ccc(=[N+](C)C)cc-4oc4cc(N(C)C)ccc34)c(C(=O)[O-])c2)nn1)Oc1ccc([N+](=O)[O-])cc1 (some centres undefined)
active: Arabidopsis thaliana [5] | [6] | [7] | [8] | [9]
